Data set [1] can be described thus: melting temperature; fluorescence melt of hairpins on a sequencing array, two-state fit, raised by 9.35 °C to match UV melts. As to conditions: sodium 0.088 M. The procedure, abridged: (§1)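 Two-state fits, bootstrapped, provided melting temperature and folding enthalpy from Cy3 fluorescence normalised to pre-quench Cy3 and to control constructs. Library hairpins with annealed Cy3 and quencher oligos were imaged on a sequenced MiSeq flow cell in 50 mM Na-HEPES pH 8.0, 25 mM NaCl, at 2.5 °C intervals up to 60 °C. Four replicates were combined with inverse-variance weighting. A 9.35 °C upward shift was applied to fitted temperatures to match UV melts.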

Data set [2] in a line: folding enthalpy; higher = less favourable; fluorescence melt of hairpins on a sequencing array, two-state fit. As to conditions: sodium 0.088 M. The procedure, abridged: as §1

In the case of GGTGATCGAAAGATACC (((.(((....)))))), the Tm in data set [1] was found to be 37.5 °C. The folding enthalpy in data set [2] is -25.2 kcal/mol.
On to GGTGATGAAAATCACC ((((((....)))))), for which, in data set [1], the Tm stood at 62.5 °C. In addition, the folding enthalpy in data set [2] was -32.1 kcal/mol.
For GGTGATGGAAACGTCATC (.(((.(....).))).) the same measures were 34.7 °C and -26.4 kcal/mol.
For the sequence GGTGCAGGAAACTGCATC (.(((((....))))).), the Tm in data set [1] worked out at 53 °C. In data set [2], the folding enthalpy was -22.4 kcal/mol.
In the case of GGTGCCACGAAAGTGACC (((..(((....)))))), in data set [1], the Tm turned out to be 35.5 °C. The folding enthalpy in data set [2] is -15.5 kcal/mol.
For the sequence GGTGCCCCGAAAGGGACC (((..(((....)))))), the Tm in data set [1] came out at 47.9 °C. In addition, in data set [2], the folding enthalpy was -16.2 kcal/mol.
GGTGCCGGAAACGGTACC (((.(((....))).))): in data set [1], the Tm was 64.1 °C. Besides, the folding enthalpy in data set [2] was -35.8 kcal/mol.
On to GGTGCCTCGAAAGAGACC (((..(((....)))))), for which the Tm in data set [1] worked out at 30.8 °C. For the same sequence, the folding enthalpy in data set [2] is -15 kcal/mol.
As for GGTGCGGGAAACCGCATC (.(((((....))))).), the Tm in data set [1] was found to be 60.4 °C. In addition, in data set [2], the folding enthalpy was -15.7 kcal/mol.
For GGTGCTCGAAAGAGTACC (((.(((....))).))) the same measures were 60 °C and -45.9 kcal/mol.
For GGTGCTGGAAACAGTACC (((.(((....))).))), the Tm in data set [1] was found to be 53.5 °C. Besides, in data set [2], the folding enthalpy was -43.3 kcal/mol.
Regarding GGTGGAACGAAAGTTACC (((..(((....)))))), in data set [1], the Tm was 36.5 °C. Further, the folding enthalpy in data set [2] is -17.3 kcal/mol.
On the same counts, the results for GGTGGAGGAAACTCCACC (((((((....))))))) are 67.5 °C and -38.6 kcal/mol.
For GGTGGAGGAAACTCTACC (((.(((....))).))) the same measures were 48 °C and -35.8 kcal/mol.
For GGTGGCCGAAAGGCTACC (((.(((....))).))) the same measures were 67.3 °C and -29.6 kcal/mol.
With GGTGGCGAAAGCCAAACC ((((((....)))..))), the Tm in data set [1] stood at 47.2 °C. Further, the folding enthalpy in data set [2] was -14.2 kcal/mol.
In the case of GGTGGCGAAAGCCAACC ((((((....))).))), in data set [1], the Tm came out at 64.5 °C. Moreover, in data set [2], the folding enthalpy is -16.9 kcal/mol.
On the same counts, the results for GGTGGCGAAAGCCAGACC ((((((....)))..))) are 46.9 °C and -12.6 kcal/mol.
On to GGTGGCGAAAGCCATACC ((((((....)))..))), for which the Tm in data set [1] turned out to be 45.6 °C. Also, in data set [2], the folding enthalpy was -12 kcal/mol.
For GGTGGCGAAAGCCTACC ((((((....))).))) the same measures were 56.2 °C and -17.1 kcal/mol.
Take GGTGGGGGAAACCCTACC (((.(((....))).))): the Tm in data set [1] came out at 52.7 °C. The folding enthalpy in data set [2] was -27.1 kcal/mol.
On the same counts, the results for GGTGGGGGAAACCTCACC ((((.((....)).)))) are 53.5 °C and -39.5 kcal/mol.
In the case of GGTGGGTCGAAAGACACC (((..(((....)))))), the Tm in data set [1] was determined as 50.9 °C. The folding enthalpy in data set [2] is -12.4 kcal/mol.
On the same counts, the results for GGTGGTGGAAACACTACC (((.(((....))).))) are 52.9 °C and -29.8 kcal/mol.
On the same counts, the results for GGTGGTGGAAACACTGCC ((..(((....)))..)) are 47.2 °C and -25.5 kcal/mol.
For GGTGGTGGAAACGCTACC (((.(.(....).).))) the same measures were 40.4 °C and -28.1 kcal/mol.
On to GGTGTCACGAAAGTGACC (((..(((....)))))), for which, in data set [1], the Tm came out at 50 °C. Also, the folding enthalpy in data set [2] was -10.2 kcal/mol.
With GGTGTCGAAAGACAAACC ((((((....)))..))), the Tm in data set [1] turned out to be 44.4 °C. In addition, the folding enthalpy in data set [2] was -16.6 kcal/mol.
For GGTGTCGAAAGACACACC ((((((....)))..))) the same measures were 52.5 °C and -9.34 kcal/mol.
On to GGTGTCGAAAGACGAACC ((((((....)))..))), for which the Tm in data set [1] turned out to be 40.9 °C. The folding enthalpy in data set [2] is -18.8 kcal/mol.
For GGTGTCGGAAACAACACC (((((.(....).))))) the same measures were 45.2 °C and -36.1 kcal/mol.
Consider GGTGTCGGAAACGGTACC (((..((....))..))), for which the Tm in data set [1] was found to be 40.9 °C. Moreover, the folding enthalpy in data set [2] is -28.6 kcal/mol.
With GGTGTGGAAACACACC ((((((....)))))), in data set [1], the Tm was determined as 66.6 °C. For the same sequence, in data set [2], the folding enthalpy is -30.2 kcal/mol.
For GGTGTGGGAAACTACGCC ((.((.(....).)).)) the same measures were 43.4 °C and -29.6 kcal/mol.
For GGTGTTGGAAACAACATC (.(((((....))))).), the Tm in data set [1] was found to be 48.2 °C. The folding enthalpy in data set [2] is -24.3 kcal/mol.
Regarding GGTTAACGAAAGTTGACC (((.(((....))).))), in data set [1], the Tm came out at 53.2 °C. In addition, in data set [2], the folding enthalpy is -27.6 kcal/mol.
On the same counts, the results for GGTTAAGGAAACCTAACC (((((.(....).))))) are 35.2 °C and -25 kcal/mol.

These data come from the array DNA melting data of Ke et al. (doi:10.1101/2024.01.08.574731).
